According to ChEMBL document CHEMBL6078712, “Triterpenoid phthalimides as selective anti-cancer agents targeting mitochondrial apoptosis” (Eur J Med Chem, 2025):
The source made the active and inactive calls. The calls are words filed in the database; no cut-off is given here.

Key:
[1] = tested on: CCRF-CEM; experiment: Induction of apoptosis in human CCRF-CEM cells assessed as upregulation of BIM expression at 1 to 5 times IC50 incubated for 24 hrs by Western blotting analysis; assay type: functional, cell-based
Method in brief: (§1)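 30 µg protein per lane on SDS-PAGE, transferred to nitrocellulose, blocked in 5 % BSA/TBS-Tween. Primary antibodies overnight at 4 °C (Akt, P-Akt Ser473, STAT-3, caspase-3, PARP, cyclin D, cyclin A, Bcl-xL, Bak, Bid, Bim), then HRP secondary and ECL detection. GAPDH as loading control.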

[2] = tested on: CCRF-CEM; experiment: Induction of apoptosis in human CCRF-CEM cells assessed as necrotic cells at 1 times IC50 incubated for 24 hrs by Annexin V-FITC and PI staining based flow cytometric analysis (reference value: 0.4 %); assay type: functional
Method in brief: (§2)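 Washed in Ca2+-containing binding buffer, then stained 15 min at room temperature in the dark with Annexin V-FITC and propidium iodide (PI at half the kit-recommended level). Read at once by flow cytometry with a 488 nm laser, ≥10,000 cells. Debris excluded; quadrants viable, early apoptotic, late apoptotic/necrotic, necrotic. Three independent experiments.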

[3] = Stability in human plasma assessed as compound remaining at 2 uM incubated for 30 mins by RF-MS analysis; assay type: ADME, cell-free; conditions: read-out: Stability
Method in brief: (§3)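 Human plasma stability, plasma protein binding and liver microsome stability, each run in triplicate. Error deviations below 10 %.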

[4] = tested on: K562; experiment: Cytotoxicity against human K562 cells assessed as inhibition of cell growth incubated for 72 hrs by MTS assay; assay type: functional, cell-based; conditions: K562, 72 h
Method in brief: (§4)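 MTS assay on eight human cancer lines and two non-tumour fibroblast lines. IC50 is the concentration that inhibits cell growth by 50 %. SD typically up to 15 % of the mean.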

[5] = tested on: CCRF-CEM; experiment: Induction of apoptosis in human CCRF-CEM cells assessed as downregulation of BCL-XL expression at 5 times IC50 incubated for 24 hrs by Western blotting analysis; assay type: functional, cell-based; method in brief: as §1
[6] = tested on: CCRF-CEM; experiment: Inhibition of DNA synthesis in human CCRF-CEM cells at 1 times IC50 incubated for 24 hrs by BrdU incorporation based flow cytometry; assay type: functional
Method in brief: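 Fixed in ice-cold 70 % ethanol, DNA denatured in 2 M HCl for 30 min, neutralised with borax. Stained with anti-BrdU plus FITC secondary, then PI/RNase A for 1 h. Flow cytometry; % BrdU-positive cells.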

[7] = tested on: CEM-DNR; experiment: Cytotoxicity against human CEM-DNR cells assessed as inhibition of cell growth incubated for 72 hrs by MTS assay; assay type: functional, cell-based; method in brief: as §4
[8] = tested on: CCRF-CEM; experiment: Inhibition of RNA synthesis in human CCRF-CEM cells at 1 times IC50 incubated for 24 hrs by BrU incorporation based flow cytometry; assay type: functional
Method in brief: (§5)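 Fixed in 1 % paraformaldehyde/0.05 % NP-40 (15 min at room temperature, then 4 °C overnight). Stained with cross-reacting anti-BrdU plus FITC secondary (45 min each), then PI/RNase A. Flow cytometry; % BrU-positive cells.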

[9] = tested on: CCRF-CEM; experiment: Induction of apoptosis in human CCRF-CEM cells assessed as early apoptotic cells at 1 times IC50 incubated for 24 hrs by Annexin V-FITC and PI staining based flow cytometric analysis (reference value: 2.1 %); assay type: functional; method in brief: as §2
[10] = tested on: CCRF-CEM; experiment: Induction of apoptosis in human CCRF-CEM cells assessed as late apoptotic cells at 1 times IC50 incubated for 24 hrs by Annexin V-FITC and PI staining based flow cytometric analysis (reference value: 0.4 %); assay type: functional; method in brief: as §2
[11] = tested on: HCT 116 TP53(-/-); experiment: Cytotoxicity against human HCT116-p53-null cells assessed as inhibition of cell growth incubated for 72 hrs by MTS assay; assay type: functional, cell-based; method in brief: as §4
[12] = tested on: A549; experiment: Cytotoxicity against human A549 cells assessed as inhibition of cell growth incubated for 72 hrs by MTS assay; assay type: functional, cell-based; conditions: A549, 72 h; method in brief: as §4
[13] = tested on: Mitochondrial membrane; experiment: Induction of mitochondrial membrane potential depolarization in human CCRF-CEM cells assessed as fold increase in fluorescence intensity incubated for 24 hrs by JC-1 staining based flow cytometry; assay type: cell membranes
[14] = tested on: CCRF-CEM; experiment: Induction of cell cycle arrest in human CCRF-CEM cells assessed as downregulation of Cyclin A expression at 5 times IC50 incubated for 24 hrs by Western blotting analysis; assay type: functional, cell-based; method in brief: as §1
[15] = tested on: CCRF-CEM; experiment: Inhibition of RNA synthesis in human CCRF-CEM cells at 5 times IC50 incubated for 24 hrs by BrU incorporation based flow cytometry; assay type: functional; method in brief: as §5
[16] = tested on: CCRF-CEM; experiment: Induction of cell cycle arrest in human CCRF-CEM cells assessed as downregulation of total STAT3 expression at 5 times IC50 incubated for 24 hrs by Western blotting analysis; assay type: functional, cell-based; method in brief: as §1
[17] = tested on: CCRF-CEM; experiment: Induction of cell cycle arrest in human CCRF-CEM cells assessed as downregulation of AKT phosphorylation at 5 times IC50 incubated for 24 hrs by Western blotting analysis; assay type: functional, cell-based; method in brief: as §1
[18] = tested on: CCRF-CEM; experiment: Induction of apoptosis in human CCRF-CEM cells assessed as upregulation of BID expression at 1 to 5 times IC50 incubated for 24 hrs by Western blotting analysis; assay type: functional, cell-based; method in brief: as §1
[19] = Stability in human plasma assessed as compound remaining at 2 uM incubated for 60 mins by RF-MS analysis; assay type: ADME, cell-free; conditions: read-out: Stability; method in brief: as §3
[20] = Cytotoxicity against human MRC5 cells assessed as inhibition of cell growth incubated for 72 hrs by MTS assay; assay type: toxicity, cell-based; method in brief: as §4
[21] = tested on: CCRF-CEM; experiment: Induction of cell cycle arrest in human CCRF-CEM cells assessed as downregulation of total AKT expression at 5 times IC50 incubated for 24 hrs by Western blotting analysis; assay type: functional, cell-based; method in brief: as §1
[22] = tested on: CCRF-CEM; experiment: Induction of cell cycle arrest in human CCRF-CEM cells assessed as downregulation of AKT phosphorylation at 1 times IC50 incubated for 24 hrs by Western blotting analysis; assay type: functional, cell-based; method in brief: as §1
[23] = Plasma protein binding in human assessed as fraction bound at 10 uM incubated for 4 hrs by rapid equilibrium dialysis based RF-MS analysis; assay type: ADME, cell-free; conditions: read-out: PPB (converted); method in brief: as §3
[24] = tested on: CCRF-CEM; experiment: Induction of cell cycle arrest in human CCRF-CEM cells assessed as increase in accumulation of G0/G1 phase at 1 times IC50 incubated for 24 hrs by RNase/PI staining based flow cytometry; assay type: functional
Method in brief: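 Propidium iodide staining and flow cytometry with a 488 nm laser, ≥10,000 intact cells. Phase proportions compared with untreated cells; SEM of three independent experiments.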

[25] = Cytotoxicity against human K562-Tax cells assessed as inhibition of cell growth incubated for 72 hrs by MTS assay; assay type: functional, cell-based; method in brief: as §4
[26] = tested on: CCRF-CEM; experiment: Induction of apoptosis in human CCRF-CEM cells assessed as early apoptotic cells at 5 times IC50 incubated for 24 hrs by Annexin V-FITC and PI staining based flow cytometric analysis (reference value: 2.1 %); assay type: functional; method in brief: as §2
[27] = Metabolic stability in human liver microsomes assessed as parent compound remaining at 2 uM incubated for 30 mins in presence of NADPH by RF-MS analysis; assay type: ADME, Microsome; conditions: read-out: Stability; method in brief: as §3
[28] = tested on: Mitochondrial membrane; experiment: Induction of mitochondrial membrane potential depolarization in human CCRF-CEM cells assessed as fold increase in fluorescence intensity at 5 times IC50 incubated for 24 hrs by JC-1 staining based flow cytometry; assay type: cell membranes
[29] = tested on: CCRF-CEM; experiment: Induction of apoptosis in human CCRF-CEM cells assessed as downregulation of caspase-3 expression at 5 times IC50 incubated for 24 hrs by Western blotting analysis; assay type: functional, cell-based; method in brief: as §1
[30] = tested on: HCT-116; experiment: Cytotoxicity against human HCT-116 cells assessed as inhibition of cell growth incubated for 72 hrs by MTS assay; assay type: functional, cell-based; conditions: HCT-116, 72 h; method in brief: as §4

Question: What does the source list for `CC(=O)O[C@H]1CC[C@]2(C)[C@H]3CC[C@@H]4[C@H]5[C@H](c6cc7c(c(-c8ccccc8)c6)C(=O)N(c6cc[nH]n6)C7=O)CC[C@]5(C(=O)O)CC[C@@]4(C)[C@]3(C)CC[C@H]2C1(C)C`?
Answer: Activity [1]: Active; Activity [2]: 0%; remaining at 0.5 h, 2 µM [3]: 91%; IC50 [4]: 14.5 µM; Activity [5]: Active; inhibition (INH) [6]: 23.6%; IC50 [7]: 11.5 µM; inhibition (INH) [8]: 23.8%; Activity [9]: 4.8%; Activity [10]: 2.4%; IC50 [11]: 13.7 µM; IC50 [12]: 18.9 µM; Activity [13]: Dose-dependent-effect; Activity [14]: Active; inhibition (INH) [15]: 47.4%; Activity [16]: Active; Activity [17]: Active; Activity [18]: Active; remaining at 1 h, 2 µM [19]: 92%; IC50 at 72 h [20]: 22.6 µM; Activity [21]: Active; Slight Activity Observed; Activity [22]: Active; fraction unbound at 4 h, 10 µM [23]: 0.121; Activity [24]: Active; Slight Increased Activity Observed; IC50 [25]: 13.3 µM; Activity [26]: 7.9%; remaining at 0.5 h, 2 µM [27]: 99%; fold change (FC) [28]: > 20; Activity [29]: Active; IC50 [30]: 9.54 µM
